Screening data deposited in PubChem BioAssay by several laboratories.
TLR4-MyD88 BLA: inhibitors of TLR4-MyD88 association in cells, primary screen, cell-based, HeLa CL3-4, BLA complementation, FRET ratio | AID 861, 2007 | inhibition, % at 8.4 µM | 200,000 tested, 0.18% active | HeLa CL3-4 TLR4/MyD88 BLA complementation; in the data active means inhibition above about 25%;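 further: 0% = vehicle and 100% = reference inhibitor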
MT stabilize HCS: microtubule stabilizers in HeLa cells, primary screen, imaging, high-content imaging; HeLa tubulin immunostaining HCS, 24 h; share of cells brighter than vehicle mean+2SD; % tubulin-high responders, % at 10 µM; 200,000 tested, 0.83% active; AID 2205, 2009;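 active means plate Z-score above 3 for both tubulin-high and condensed-nucleus cell shares, with cell loss under 80%, at 10 µM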;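 further: anti alpha tubulin signal scored within the nucleus-defined area of each cell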
b-catenin transl: modulators of beta-catenin nuclear translocation, primary screen, imaging, HeLa cells, immunofluorescence, high-content; nuclear translocation activity, % at 5 µM; AID 1665, 2009; 190,000 tested, 0.3% active;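 active means nuclear translocation activity above 50% at 5 µM, with a well cell count of 50 or more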;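 further: per-cell ratio of nuclear to cytoplasmic median beta-catenin stain intensity; plate controls were DMSO negative control for no effect and GSK-3 inhibitor IX positive control for full effect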
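Test system: HeLa cells, endogenous beta-catenin; Compound: single 5 µM dose plus 0.02–20 µM confirmation series; Times: compound exposure 24 h at 37°C; Signal: fluorescence imaging of beta-catenin antibody stain plus DAPI; Read-out: % activation, nuclear-to-cytoplasmic median beta-catenin signal ratio per cell.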
NOD2 RIPK2 PPI: NOD2-RIPK2 binding disruptors in cells, primary screen, fluorescence, CHO cells, BLA complementation. Receptor-interacting serine/threonine-protein kinase 2 (Homo sapiens), O43353. CCF4 ratio. inhibition, % at 4.98 µM. 360,000 tested, 0.38% active. AID 624267, 2012; in the data active means inhibition above about 21%;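 further: 0% = vehicle only and 100% = reference blocker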
Hsp70 activator: Hsp70 transcriptional activators, primary screen, cell-based, HeLa, Hsp70 promoter luciferase, luminescence, 10 µM | HeLa Hsp70 promoter luciferase reporter; scaled: vehicle 0, proteasome-inhibitor control 100% | 200,000 tested, 0.04% active | activation, % at 10 µM;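 active means activation above the mean across all tested compounds plus 3 SD, cutoff set per campaign, cut at about 5.5% in these data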;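 further: 100% = MG132 at 30 µM as the positive control and 0% = DMSO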
TLR9-MyD88 block: inhibitors of TLR9-MyD88 association in cells, primary screen, cell-based, CHO, BLA complementation, fluorescence | CCF4 FRET ratio | 340,000 tested, 0.21% active | Toll-like receptor 9 (Homo sapiens) + Myeloid differentiation primary response protein … | AID 504734, 2011 | inhibition, % at 4.98 µM;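 active means inhibition above the mean over all tested compounds plus 3 SD, cut at about 21% in these data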;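 further: 0% = DMSO only wells and 100% = clavulanate BLA inhibitor control wells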
NOD2-RIPK2 conf: NOD2-RIPK2 binding disruptors, retest, confirmation, fluorescence, CHO cells, BLA complementation, triplicate. shares compounds with NOD2 RIPK2 PPI. CCF4 FRET. inhibition, % at 4.98 µM. 1,200 tested, 70% active. AID 624370, 2012;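 active means mean inhibition across replicates above a set limit taken from the earlier primary screen, cut at about 21% in these data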;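 further: 0% = DMSO-only wells and the high end = clavulanate BLA-blocked wells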
BLA counter: NOD2-RIPK2 counterscreen BLA reporter activity; shares compounds with NOD2 RIPK2 PPI; CHO BLA reporter, CCF4 FRET ratio; inhibition, % at 4.98 µM; 1,200 tested, 57% active; AID 624371;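 active means mean inhibition above the low-control mean inhibition plus three low-control SD, cut at about 11% in these data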;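 further: 0% = DMSO only wells and 100% = clavulanate high control wells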
Active calls of the source: *; . = no result given. An excerpt weighted towards active compounds, which were near 1% of everything screened.

SMILES	TLR4-MyD88 BLA	MT stabilize HCS	b-catenin transl	NOD2 RIPK2 PPI	Hsp70 activator	TLR9-MyD88 block	NOD2-RIPK2 conf	BLA counter
CC(C)(C)NC(=O)C(c1cccc2ccccc12)n1c(=O)c(-c2cc3ccccc3[nH]2)nc2ccccc21 (stereo unspecified)	.	.	.	40*	.	.	34*	62*
COc1ccc(OCC(=O)N2CCc3c([nH]c4ccccc34)C2c2ccccn2)cc1 (stereo unspecified)	-6	2	-1	-5	0	3	.	.
CCOC(=O)N1CCC(NC(=O)c2ccc3c(c2)N=C(C)c2c(C)ccc(C)c2S3)CC1	.	.	.	24*	.	14	16	-1
CCOc1ccc(NC(=O)CN(C)C(=O)c2sccc2-c2ccccc2)cc1OCC	.	.	.	1	.	5	.	.
Cc1cccc(C)c1NC(=O)C(CCc1ccccc1)n1c(=O)c(-c2cc3ccccc3[nH]2)nc2ccccc21 (stereo unspecified)	.	.	.	45*	.	.	41*	67*
COc1ccc(-c2cc(-c3nc4ccccn4c3NCc3ccccc3)ccc2OC)cc1	.	.	.	29*	.	-5	21	6
CC(Sc1ccc(S(=O)(=O)N2CCOCC2)cc1[N+](=O)[O-])C(=O)O (stereo unspecified)	-1	4	-2	37*	0	-12	-2	-5
O=C(/C=C/c1cc(Br)ccc1O)c1ccco1	.	.	1	21*	.	3	13	-6
CC1=C(C(=O)Nc2ccccc2C(=O)N2CCN(c3ccccc3)CC2)SCCO1	.	.	.	-1	.	-4	.	.
COc1ccc(/C=N\NC(=O)c2cccc([N+](=O)[O-])c2)cc1Cn1cc([N+](=O)[O-])cn1	-7	5	1	.	0	.	.	.
CCN(CC)CCNC1=NCCn2c1cc1cc(OC)ccc12	2	2	.	2	0	2	.	.
CC(C)c1nnc(NC(=O)CCS(=O)(=O)Cc2ccccc2)s1	.	.	.	3	.	6	.	.
COc1ccc(Cc2ccccc2C(=O)O)cc1	.	.	.	5	.	-9	.	.
Cc1ccc(-c2cc(C(F)F)n3ncc(C(=O)N4CCCc5ccccc54)c3n2)cc1	8	3	0	-11	0	-7	.	.
C/C(=N\NC(=O)c1cc(-c2ccncc2)nc2ccccc12)c1ccc(N2CCOCC2)cc1	-12	4	6	24*	0	7	6	2
Cc1nn(CC(=O)Nc2ccc3c(c2)OCO3)c(C)c1Cl	.	.	.	-10	.	-21	.	.
CCCCOc1cccc2c(=O)n(CC(=O)Nc3ccc4c(c3)OCCO4)ccc12	.	.	.	-17	.	.	.	.
O=C1N/C(=C/c2ccc(N3CCOCC3)o2)C(=O)N1c1ccccc1	2	2	0	40*	1	9	5	5
CCOC(=O)/C=c1/s/c(=C/c2ccc3cc(OC)ccc3c2)c(=O)n1CC(=O)NCc1ccc2c(c1)OCO2	.	.	.	25*	.	-4	44*	53*
CC(Sc1nnc(C2CC2)n1C1CC1)C(=O)Nc1cccc(S(=O)(=O)N2CCOCC2)c1 (stereo unspecified)	.	.	.	-2	.	-2	.	.
COc1ccc(N2CCc3c(C)nc4c(OC)cc(OC)cc4c32)cc1	-7	3	0	-2	0	-1	.	.
